The results in this text go back to ChEMBL document CHEMBL4196022, “Alkynyl-containing phenylthiazoles: Systemically active antibacterial agents effective against methicillin-resistant Staphylococcus aureus (MRSA)” (Eur J Med Chem, 2018).

In brackets after ≈: the same amount, converted by molar mass. Activity calls are given as the source filed them. The rule behind the calls is not given here.

In data set [1] the test system is Staphylococcus aureus. The experiment in a line: Antibacterial activity against methicillin-resistant Staphylococcus aureus NRS107 after 20 hrs by broth microdilution assay. The class given is functional. The following applies: NRS107, 20 h. The essentials: (§1)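 Broth microdilution per CLSI in cation-adjusted Mueller Hinton broth. Compounds serially diluted, in triplicate. Incubation at 37 °C for at least 20 hours. MIC taken as the lowest concentration with no visible bacterial growth.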
In general terms: Dilution methods test growth across graded concentrations, often in twofold steps.

For data set [2], the system named is Staphylococcus aureus. Nature of the data set: Bactericidal activity against methicillin-resistant Staphylococcus aureus USA300 up to 18 hrs by broth microdilution assay. It counts as functional. Particulars: USA300, 18 h, read-out: MBC99.9.
In data set [3] the test system is Staphylococcus aureus. The experiment in a line: Antibacterial activity against methicillin-resistant Staphylococcus aureus NRS119 after 20 hrs by broth microdilution assay. The following applies: NRS119, 20 h. The class given is functional. The essentials:
as §1

In data set [4] the test system is Staphylococcus aureus. Nature of the data set: Bactericidal activity against methicillin-resistant Staphylococcus aureus NRS119 up to 18 hrs by broth microdilution assay. It counts as functional. The following applies: NRS119, 18 h, read-out: MBC99.9.
Data set [5] concerns Staphylococcus aureus. Nature of the data set: Antibacterial activity against methicillin-resistant Staphylococcus aureus NRS123 (USA400) after 20 hrs by broth microdilution assay. It counts as functional. A digest of the protocol: as §1
Data set [6] has as its system Staphylococcus aureus. Nature of the data set: Bactericidal activity against methicillin resistant Staphylococcus aureus NRS123 (USA400) up to 18 hrs by broth microdilution assay. It counts as functional. Particulars: read-out: MBC99.9.
For data set [7], the system named is Staphylococcus aureus. The experiment in a line: Bactericidal activity against methicillin resistant vancomycin-resistant Staphylococcus aureus VRS10 up to 18 hrs by broth microdilution assay. It counts as functional. Particulars: VRS10, 18 h, read-out: MBC99.9.
Data set [8] relates to Staphylococcus aureus. The experiment in a line: Antibacterial activity against vancomycin-resistant Staphylococcus aureus VRS11a after 20 hrs by broth microdilution assay. The class given is functional. The essentials:
as §1

In data set [9] the test system is Staphylococcus aureus. Nature of the data set: Bactericidal activity against methicillin resistant vancomycin-resistant Staphylococcus aureus VRS11a up to 18 hrs by broth microdilution assay. It counts as functional. Particulars: read-out: MBC99.9.
The test system of data set [10] is Staphylococcus aureus. Nature of the data set: Antibacterial activity against vancomycin-resistant Staphylococcus aureus VRS12 after 20 hrs by broth microdilution assay. The class given is functional. The following applies: VRS12, 20 h. The essentials: as §1
Data set [11] deals with Staphylococcus aureus. Nature of the data set: Potency index, ratio of vancomycin MIC to compound MIC for antibacterial activity against vancomycin-resistant Staphylococcus aureus VRS11a. The class given is functional.
In data set [12] the test system is Staphylococcus aureus. Nature of the data set: Ratio of MBC to MIC for methicillin-resistant Staphylococcus aureus USA300. It counts as functional. The essentials: (§2)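 MBC/MIC ratio. […] MBC by plating no-growth wells onto tryptic soy agar at 37 °C for at least 18 h; taken as the concentration giving 99.9% growth inhibition.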
Data set [13] deals with Staphylococcus aureus. Nature of the data set: Ratio of MBC to MIC for methicillin-resistant Staphylococcus aureus NRS107. It counts as functional. A digest of the protocol: as §2
Data set [14] concerns J774. Nature of the data set: Cytotoxicity against mouse J774 cells assessed as reduction in cell viability up to 8 ug/ml after 24 hrs by MTS assay. It counts as cell-based. The following applies: j774, 24 h. A digest of the protocol: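 J774 murine macrophages were grown in DMEM with 10% FBS at 37 °C, 5% CO2. Compounds were tested at 8, 16 and 32 μg/mL in triplicate for 24 h, with a DMSO-matched control. MTS was added for 4 h and absorbance read at 490 nm. Viability is given as % of DMSO control (mean ± SD); Student t-test with Holm-Sidak test.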
(In general: Tetrazolium dyes change colour on reduction, which living cells bring about.)

In data set [15] the test system is Staphylococcus aureus. Nature of the data set: Antibacterial activity against methicillin-resistant Staphylococcus aureus NRS123 (USA400) infected in mouse J774 cells at 8 ug/ml after 24 hrs. It counts as functional, organism-based. A digest of the protocol: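 J774 macrophages grown in DMEM with 10% FBS at 37 °C, 5% CO2. Infected with USA400 at MOI ~100:1 for 1 h, then washed with gentamicin 50 μg/mL. Treated in triplicate wells for 24 h, washed with gentamicin again and lysed with 0.1% Triton X-100. Lysate plated on tryptic soy agar for 18–22 h; CFU/mL counted.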

Data set [16] concerns HRT-18 cell line. The experiment in a line: Cytotoxicity against human HRT18 cells assessed as reduction in cell viability up to 32 ug/ml after 2 hrs by MTS assay. The class given is cell-based. Particulars: hrt-18, 2 h.
Data set [17] in a line: Selectivity index, ratio of toxic concentration for human HRT18 cells to MIC for methicillin-resistant Staphylococcus aureus. It counts as toxicity. Particulars: read-out: Selectivity Index.
Data set [18] deals with T1, Farnesyl pyrophosphate synthase (Homo sapiens, UniProt P14324).
T1 sequence (P14324 whole entry): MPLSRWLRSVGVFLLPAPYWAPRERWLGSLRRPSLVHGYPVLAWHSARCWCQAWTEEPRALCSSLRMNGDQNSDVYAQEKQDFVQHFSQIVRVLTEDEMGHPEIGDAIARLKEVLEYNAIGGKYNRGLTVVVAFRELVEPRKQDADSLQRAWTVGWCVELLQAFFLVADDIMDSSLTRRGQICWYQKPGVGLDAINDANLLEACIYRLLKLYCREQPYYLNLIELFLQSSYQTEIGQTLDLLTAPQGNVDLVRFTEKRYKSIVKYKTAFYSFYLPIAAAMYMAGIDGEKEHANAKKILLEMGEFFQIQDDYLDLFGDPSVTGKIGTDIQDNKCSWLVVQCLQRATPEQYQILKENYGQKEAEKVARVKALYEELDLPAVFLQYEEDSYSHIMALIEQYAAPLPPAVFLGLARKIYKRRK
The experiment in a line: Inhibition of human FPPS.

A short description of data set [19]: Apparent permeability from apical to basolateral side in human Caco2 cells at 10 uM after 60 mins by LC-MS/MS analysis. Particulars: caco-2, 1 h. It counts as ADME, cell-based. A digest of the protocol:
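Caco-2 monolayers were seeded at 1 × 10^5 cells/cm2 and differentiated for three weeks. Test article was at 10 μM (1% DMSO) in HBSS-MES pH 6.5 or HBSS-HEPES pH 7.4 and added to the donor side. Incubation ran 60 min (A→B) or 40 min (B→A), and receiver buffer was analysed by LC/MS/MS. Lucifer yellow and fluorescein checked monolayer integrity. Efflux ratio = Papp(B→A)/Papp(A→B).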

Data set [20] in a line: Half life in human liver microsomes at 0.1 uM preincubated for 5 mins followed by NDAPH addition measured up to 60 mins by HPLC-MS/MS analysis. Particulars: 1 h. In general terms: Liver microsomes are a subcellular fraction often used to study metabolism.
Data set [21] deals with Rattus norvegicus. The experiment in a line: Half life in Sprague-Dawley rat at 2 uM administered as single iv bolus dose by LC-MS/MS analysis. The class given is ADME, organism-based. The following applies: in vivo. A digest of the protocol: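 Male naïve Sprague-Dawley rats (three animals) received an IV bolus of a 2 μM solution. EDTA-K2 blood was sampled over 12 h post dose. Plasma was protein-precipitated with acetonitrile and quantified by LC/MS/MS. Parameters came from two-compartmental pharmacokinetic analysis.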

For data set [22], the system named is Staphylococcus aureus. The experiment in a line: Antibacterial activity against methicillin-resistant Staphylococcus aureus USA300 infected in Caenorhabditis elegans AU37 assessed as reduction in bacterial burden at 20 ug/ml after 18 hrs relative to control. The class given is functional. Details: scale not given: the % may be the effect or the level left. A digest of the protocol: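 L4-stage C. elegans AU37 infected on USA300 lawns for 6 h and washed with M9 buffer. 25–30 worms per well exposed to 20 μg/mL for 18 h, in triplicate. Worms then lysed and plated on TSA with 5 μg/mL nalidixic acid for 17 h at 37 °C. CFU per worm expressed as % reduction versus PBS.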

Data set [23] concerns Staphylococcus aureus. The experiment in a line: Antibacterial activity against methicillin-resistant Staphylococcus aureus USA300 in neutropenic Balb/c mouse thigh infection model assessed as reduction in bacterial burden in thigh at 20 mg/kg, ip administered twice at 2 and 12 hrs post infection and measured at 24 hrs post infection relative to control. It counts as functional. Also noted: scale not given: the % may be the effect or the level left. The essentials: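 Female BALB/c mice, 6–8 weeks old, n=5, made neutropenic with i.p. cyclophosphamide 150 and 100 mg/kg on days −4 and −1. Right thigh injected with 100 μL of 5.35×10^7 CFU/mL USA300. […] Thighs harvested at 24 h and counted as CFU/g on mannitol salt agar.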

On to `C/C(=N\NC(=N)N)c1sc(-c2ccc(C#CC3CC3)cc2)nc1C`, for which the minimal inhibitory concentration (MIC) in [1], in [3], in data set [5], in data set [8] and in data set [10] was 2 µg/mL (≈ 5.93 µM) each time. Also, the MBC is 4 µg/mL (≈ 11.9 µM) in data set [2]; 2 µg/mL (≈ 5.93 µM) in data set [4]; 2 µg/mL (≈ 5.93 µM) in data set [6]; 4 µg/mL (≈ 11.9 µM) in data set [7]; 2 µg/mL (≈ 5.93 µM) in data set [9]. The Ratio is above 100 in data set [11], “<=3” in [12] and “<=3” in data set [13]. Moreover, the Activity entry is listed as “Non-Toxic” in [14], “Non-Toxic” in data set [16], 90% in [22] and 77% in data set [23]. Also, the outcome in [15] was inactive. Besides, the selectivity ratio in data set [17] lay within 7 to 31. For the same compound, in data set [18], the “inhibition (INH)” value was “Not Active”. Also, the apparent permeability (Papp) (in general, the rate of passage across a membrane or cell layer, normalised by area and donor concentration) in data set [19] amounted to 0.05 ×10⁻⁶ cm/s. In addition, the t1/2 is 4.87 h in data set [20] and 4.43 h in data set [21].
